≈ marks a conversion by molar mass, not a printed value.

The term fraction remaining denotes the share of the starting amount still present when the sample was taken. In general, IC50 refers to the concentration needed to halve the response being measured. For orientation: MIC means the lowest concentration found to suppress growth.

Data set [1] can be described thus: Metabolic stability in human liver microsomes assessed as compound remaining at 2 uM after 30 mins incubation by LC-MS/MS analysis. Background: Liver microsomes are a subcellular fraction often used to study metabolism.
Data set [2] in a line: Inhibition of Staphylococcus aureus MraY by fluorescence assay. The method, boiled down: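 Purified S. aureus MraY was given UDP-MurNAc-dansylpentapeptide as substrate. Formation of dansylated lipid I was followed by fluorescence enhancement (excitation 355 nm, emission 535 nm).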
In data set [3] the test system is Pseudomonas aeruginosa. Put plainly: Antibacterial activity against Pseudomonas aeruginosa ATCC 25619 assessed as growth inhibition after 20 hrs by microdilution method. It is filed as functional. As to conditions: ATCC 25619, 20 h. In a few lines:
(§1)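 Broth microdilution per CLSI in cation-adjusted Mueller-Hinton broth, using serial 2-fold compound dilutions. Each strain was inoculated at 5 × 10⁴ CFU per well in 0.1 mL. Plates were incubated at 35 °C for 20 h, and the MIC was then scored.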

A short description of data set [4]: Metabolic stability in rat liver microsomes assessed as compound remaining at 2 uM after 30 mins incubation by LC-MS/MS analysis.
Data set [5] concerns Pseudomonas aeruginosa. Put plainly: Antibacterial activity against Pseudomonas aeruginosa ATCC 27853 assessed as growth inhibition after 20 hrs by microdilution method. It is filed as functional. The settings on record: ATCC 27853, 20 h. In a few lines: as §1
In general terms: Dilution methods test growth across graded concentrations, often in twofold steps.

For data set [6], the system named is Pseudomonas aeruginosa. Put plainly: Antibacterial activity against Pseudomonas aeruginosa YY165 deltamexB mutant assessed as growth inhibition after 20 hrs by microdilution method. The class given is functional. As to conditions: YY165, 20 h. In a few lines: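 Broth microdilution per CLSI in cation-adjusted Mueller–Hinton broth; serial 2-fold compound dilutions inoculated with 5 × 10⁴ CFU per well (0.1 mL), incubated 35 °C for 20 h, then MIC scored. Strain YY165 is a MexB deletion mutant lacking the inner-membrane transporter of the MexAB-OprM efflux system.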

For data set [7], the system named is Pseudomonas aeruginosa. Kind of data set: Antibacterial activity against Pseudomonas aeruginosa PAO1 assessed as growth inhibition after 20 hrs by microdilution method. The class given is functional. The settings on record: PAO1, 20 h. In a few lines: as §1
For data set [8], the system named is Pseudomonas aeruginosa. Put plainly: Antibacterial activity against clinical isolate Pseudomonas aeruginosa SR27156 assessed as growth inhibition after 20 hrs by microdilution method. The class given is functional. As to conditions: SR27156, 20 h. In a few lines: as §1
The subject of another data set is HepG2. Put plainly: Cytotoxicity against human HepG2 cells. The class given is functional, cell-based.

In the case of `CCCCCCCCCCCCCCCCC(=O)N[C@@H](CCCNC(=N)N)C(=O)NCCCN[C@H](C(=O)O)[C@H](O[C@@H]1O[C@H](CN)[C@@H](O)[C@H]1O)[C@H]1O[C@@H](n2ccc(=O)[nH]c2=O)[C@H](O)[C@@H]1O`, the amount remaining at 0.5 h, 2 µM in [1] is 89.5%; in data set [4] it was 81.1%. The compound further showed an IC50 in data set [2] of 1.6 nM. Also, the MIC was 16 µg/mL (≈ 17.5 µM) with Pseudomonas aeruginosa [3]; 32 µg/mL (≈ 35 µM) in the data set on Pseudomonas aeruginosa [5]; 8 µg/mL (≈ 8.75 µM) in the data set on Pseudomonas aeruginosa [6]; 16 µg/mL (≈ 17.5 µM) with Pseudomonas aeruginosa [7]; 16 µg/mL (≈ 17.5 µM) with Pseudomonas aeruginosa [8].
Take `CCCCCCCCCCCCCCCCC(=O)N[C@@H](CCCNC(=N)N)C(=O)NCCCN[C@H](C(=O)NCCCCNC(=N)N)[C@H](O[C@@H]1O[C@H](CN)[C@@H](O)[C@H]1O)[C@H]1O[C@@H](n2ccc(=O)[nH]c2=O)[C@H](O)[C@@H]1O`: the amount remaining at 0.5 h, 2 µM in [1] was found to be 86.9%; in data set [4] it was 69.8%. The values for the IC50 (in [2]; with HepG2) were 0.6 nM and 34 µg/mL (≈ 33.1 µM), respectively. Also, the minimal inhibitory concentration (MIC) in the data set on Pseudomonas aeruginosa [3] was 8 µg/mL (≈ 7.8 µM); in the data set with Pseudomonas aeruginosa [5], 8 µg/mL (≈ 7.8 µM); in the data set on Pseudomonas aeruginosa [6] it was 4 µg/mL (≈ 3.9 µM); with Pseudomonas aeruginosa [7] it was 4 µg/mL (≈ 3.9 µM); in the data set with Pseudomonas aeruginosa [8], 8 µg/mL (≈ 7.8 µM).
`CC(C)C[C@H](NC(=O)[C@@H](NC(=O)N[C@H](C(=O)O)C(C)C)[C@@H]1CCNC(=N)N1)C(=O)NCCCN[C@H](C(=O)O)[C@H](O[C@@H]1O[C@H](CN)[C@@H](O)[C@H]1O)[C@H]1O[C@@H](n2ccc(=O)[nH]c2=O)[C@H](O)[C@@H]1O` [MURAMYCIN D2] returned an IC50 in data set [2] of 2.8 nM. The MIC is 64 µg/mL (≈ 69.9 µM) in the data set with Pseudomonas aeruginosa [3]; above 64 µg/mL in the data set with Pseudomonas aeruginosa [5]; 64 µg/mL (≈ 69.9 µM) with Pseudomonas aeruginosa [6]; above 64 µg/mL with Pseudomonas aeruginosa [7]; 32 µg/mL (≈ 34.9 µM) with Pseudomonas aeruginosa [8].
In data set [2], `CCCCCCCCCCCCCCC[C@H](NC(=O)c1cnccn1)C(=O)NCCCN[C@H](C(=O)O)[C@H](O[C@@H]1O[C@H](CN)[C@@H](O)[C@H]1O)[C@H]1O[C@@H](n2ccc(=O)[nH]c2=O)[C@H](O)[C@@H]1O` came in with an IC50 of 33.1 nM. For the same compound, the MIC with Pseudomonas aeruginosa [3] is 64 µg/mL (≈ 72.8 µM); with Pseudomonas aeruginosa [5] it was above 64 µg/mL; with Pseudomonas aeruginosa [6], above 64 µg/mL; in the data set with Pseudomonas aeruginosa [7], above 64 µg/mL; in the data set on Pseudomonas aeruginosa [8], above 64 µg/mL.
For the compound `CCCCCCCCC(=O)NCCCCCC(=O)NCCCN[C@H](C(=O)O)[C@H](O[C@@H]1O[C@H](CN)[C@@H](O)[C@H]1O)[C@H]1O[C@@H](n2ccc(=O)[nH]c2=O)[C@H](O)[C@@H]1O`, in data set [2], the IC50 came to 97.3 nM. In addition, the MIC in the data set with Pseudomonas aeruginosa [3], in the data set with Pseudomonas aeruginosa [5], with Pseudomonas aeruginosa [6], in the data set on Pseudomonas aeruginosa [7] and with Pseudomonas aeruginosa [8] was above 64 µg/mL throughout.

The values are drawn from ChEMBL document CHEMBL3286247, “Expansion of Antibacterial Spectrum of Muraymycins toward Pseudomonas aeruginosa” (ACS Med Chem Lett, 2014).
